# High-throughput results deposited in PubChem by Johns Hopkins Ion Channel Center.
# Rows were chosen to be rich in hits. Some 3.5% of all compounds tested hit in one or more screens of this group.
# MrgX1 PAM = allosterically activates human MrgX1 receptor signaling | Q96LB2 | MrgX1-HEK293, Fluo-4 calcium flux, FDSS; hits give high values | B-score at 10 µM | hit rate 0.63% among 310,000 | AID 588675;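 active = plate-corrected calcium response at least 3 library SD above typical, normal starting fluorescence, not activating the receptor alone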;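 note: compound read alongside a low EC10 to EC30 dose of BAM8-22 agonist; peak minus trough fluorescence over baseline measured at the second addition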
# Target sequence (Q96LB2 whole entry, looked up): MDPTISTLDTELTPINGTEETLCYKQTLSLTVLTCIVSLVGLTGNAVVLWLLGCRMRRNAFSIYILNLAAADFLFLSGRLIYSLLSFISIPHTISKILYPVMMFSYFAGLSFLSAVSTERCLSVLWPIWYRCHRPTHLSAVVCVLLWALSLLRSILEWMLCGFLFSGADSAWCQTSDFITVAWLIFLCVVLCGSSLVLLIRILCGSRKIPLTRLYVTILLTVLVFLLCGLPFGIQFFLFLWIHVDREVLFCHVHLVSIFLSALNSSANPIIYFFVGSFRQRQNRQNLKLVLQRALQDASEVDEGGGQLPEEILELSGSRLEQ
# RGS4 block = inhibitors of human RGS4 | P49798 | HEK293 M3R/RGS4 inducible, Fluo-4 calcium flux; hits give high values; triggered by carbachol at its EC20 | B-score at 10 µM | hit rate 0.45% among 310,000 | AID 463165;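 active = B-score, a plate-corrected calcium signal, over three deviations above library mean, with baseline fluorescence within five deviations of library mean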;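 note: RGS4 expression induced by doxycycline in cells with stable M3 receptor; B-score is computed from the integrated fluorescence ratio over baseline after carbachol; higher B-score means a larger calcium signal and so more RGS4 inhibition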
# Target sequence (P49798 whole entry, looked up): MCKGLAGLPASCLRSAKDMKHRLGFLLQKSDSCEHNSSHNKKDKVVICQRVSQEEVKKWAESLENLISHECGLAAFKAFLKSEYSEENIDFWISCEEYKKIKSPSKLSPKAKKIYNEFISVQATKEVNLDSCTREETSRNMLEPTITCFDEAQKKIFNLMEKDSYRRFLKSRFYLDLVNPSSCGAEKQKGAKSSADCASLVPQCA
# MrgX1 ag = human MrgX1 receptor agonism, primary screen. Q96LB2. MrgX1-HEK293 cells, Fluo-4 calcium fluorescence, agonist mode; hits give high values. B-score at 10 µM. hit rate 0.44% among 310,000. AID 588627;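 active = calcium response B-score plate-corrected fluorescence ratio at least 3 library SD, with starting fluorescence B-score inside 5 SD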
#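 Material: HEK293 cells stably expressing human MrgX1 receptor | Quantity: 15,000 cells per well | Times: Cells plated overnight, dye loaded 0.5 h 37 °C, 0.5 h room temperature | Measured by: Kinetic Fluo-4 NW fluorescence of intracellular calcium | Control set: Positive and negative controls per plate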
# RGS4 act = potentiators or activators of RGS4. B-score at 10 µM. HEK293 M3R/inducible RGS4, carbachol calcium flux Fluo4; hits give low values. AID 463111. hit rate 0.92% among 310,000;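 active = B-score of the integrated calcium signal more than 4 SD below the library mean, with starting fluorescence not abnormally high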;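 note: negative B-score means reduced calcium response which marks RGS4 activation or potentiation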
#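 test system = HEK293 cells with stable M3R and inducible RGS4 | schedule = recording 10 s baseline at 1 Hz, 100 s post-agonist | technique = Fluo4-AM (2 µM) calcium-flux fluorescence, kinetic read | measure = Agonist-evoked peak-minus-minimum fluorescence over baseline, integrated ratio, B score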
# MrgX1 antag = antagonists of human MrgX1 receptor; Q96LB2; MRGX1-HEK293 calcium flux, Fluo-4, BAM8-22 antagonism; hits give low values; B-score at 10 µM; hit rate 1.3% among 310,000; AID 588676;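 active = calcium-response B-score plate-corrected more than 3 library SD below zero, starting fluorescence within 5 deviations, no agonist response on first addition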;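 note: peak minus trough fluorescence over baseline after final BAM8-22 challenge near maximal dose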
# RGS4 act valid = RGS4 activation, validation assay; shares compounds with RGS4 act; HEK293 M3R/RGS4 inducible, carbachol calcium flux Fluo4; inhibition, % at 10 µM; hit rate 89% among 1,100; AID 602282;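 active = inhibition above 3 SD of the buffer control wells, cut at about 41% in these data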;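 note: signal is the integrated peak-minus-minimum Fluo4 fluorescence over baseline ratio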
# RGS4 act ctr = RGS4 activator counter-screen hit in non-induced cells; shares compounds with RGS4 act; HEK293 M3R non-induced RGS4, Fluo4 calcium flux; after carbachol challenge at its EC90; inhibition, % at 10 µM; hit rate 82% among 1,100; AID 602283;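 active = inhibition exceeding 3 SD of buffer-only control wells, cut at about 26% in these data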;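 note: percent drop in integrated peak-minus-baseline over baseline Fluo4 ratio after carbachol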
# MrgX1 ag confirm = reconfirmed activator of human MrgX1 receptor signaling; shares compounds with MrgX1 ag; activation, % at 10 µM; MrgX1-HEK293, Fluo-4 calcium fluorescence, FDSS; hit rate 78% among 600;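 active = calcium signal rise, corrected for plate position, at least 3 library SD high, with starting brightness within 5 such deviations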
# MrgX1 PAM conf = confirmation of human MrgX1 receptor positive allosteric modulators | shares compounds with MrgX1 PAM | MrgX1-HEK293, Fluo-4 calcium fluorescence, FDSS | activation (ratio percentage), % at 10 µM | hit rate 13% among 1,200 | AID 602413;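 active = ratio at least 3 SD above the weak peptide control, stable starting fluorescence, no direct agonism earlier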;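 note: compound followed by low BAM8-22 agonist challenge near EC20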
# MrgX1 ant reconf = human MrgX1 receptor antagonism, re-confirmation screen; MrgX1-HEK293, BAM8-22 calcium flux, Fluo-4; hits give low values; shares compounds with MrgX1 antag; hit rate 19% among 2,300; remaining BAM8-22 calcium response % of control (hits give low values), % at 10 µM; AID 602420;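 active = remaining agonist calcium response no higher than 100% minus 3 SD of agonist-only control wells, with starting fluorescence near control levels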;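 note: agonist BAM8-22 given at a near maximal EC90 to ECmax level; peak minus minimum fluorescence divided by baseline after agonist addition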
# HEK293 Ca flux = counter-screen for MrgX1 antagonists: effect in parental HEK293 cells | fluorescence ratio F(max-min)/F0 at 10 µM | AID 624111 | shares compounds with MrgX1 antag | Fluo-4 calcium fluorescence, FDSS | hit rate 2% among 4,000;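 active = duplicate-averaged calcium fluorescence ratio at least three times the standard deviation of buffer wells, a nonspecific response in parental cells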
# HEK293 Ca counter = MrgX1 allosteric activator counter-screen hit in parental HEK293 cells | parental HEK293 calcium flux, Fluo-4 fluorescence ratio; hits give high values | shares compounds with MrgX1 antag | fluorescence ratio F(max-min)/F0 at 10 µM | hit rate 0.4% among 4,000;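 active = calcium fluorescence ratio, averaged over duplicates, at least 3 SD of the buffer-well ratio, meaning a nonspecific response in receptor-free cells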;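 note: untransfected parental HEK293 lacking MrgX1 used as counterscreen for MrgX1 allosteric activators; fluorescence change taken during the second addition on a kinetic imager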
# HEK293 Ca cntr2 = counter-screen for MrgX1 activators: effect in parental HEK293 cells; shares compounds with MrgX1 antag; Fluo-4 calcium fluorescence (FDSS); hits give high values; fluorescence ratio F(max-min)/F0 at 10 µM; hit rate 8.7% among 4,000;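 active = calcium fluorescence ratio at least three times the spread of buffer wells, meaning a non-specific response in parental cells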
# Numbers without * were called inactive; i = inactive; . = no result given.
SMILES,MrgX1 PAM,RGS4 block,MrgX1 ag,RGS4 act,MrgX1 antag,RGS4 act valid,RGS4 act ctr,HEK293 Ca flux,HEK293 Ca counter,HEK293 Ca cntr2,others
O=C(CN(C(=O)c1csnn1)c1ccc2c(c1)OCCO2)NCc1ccc(F)cc1,i,i,i,i,i,.,.,.,.,.,
C=CCOc1c(OC)cc(/C=N/Nc2cccc(C(=O)O)c2)c(Br)c1Br,i,i,i,i,i,.,.,.,.,.,
CCCc1ccc(Oc2cn[nH]c2-c2ccc(O)c(C)c2O)cc1,i,i,i,-9.1*,-6.8*,93*,94*,i,i,i,MrgX1 ant reconf=i
Cc1cc(C)nc(/N=C(\N)Nc2ccc(OCc3ccccc3)cc2)n1,i,i,161*,-10*,i,87*,62*,i,i,128*,MrgX1 ag confirm=590%*
COc1cccc(/C=N/n2c(-c3n[nH]c4c3CCC4)n[nH]c2=S)c1O,i,i,i,-9.1*,i,94*,93*,.,.,.,
CCc1ccccc1N(C(=O)c1ccco1)C(C(=O)NC1CCCC1)c1cccnc1 (configuration not stated),i,i,i,i,i,.,.,.,.,.,
CCCCOc1ccc(C(O)C(CN2CCCCC2)c2ccccc2)cc1 (configuration not stated),i,i,i,-7.6*,i,58*,84*,.,.,.,
c1ccc(Cn2nnc3cnccc32)cc1,i,i,i,-8.4*,-6.7*,0,0,i,i,i,MrgX1 ant reconf=i
[2H]c1c([2H])c([2H])c(C(=O)c2sc(N3CCCCCC3)nc2-c2ccccc2)c([2H])c1[2H],i,i,i,-8.3*,i,92*,61*,.,.,.,
Cc1cc(C)c2c(CN3CCN(Cc4ccc5c(c4)OCO5)CC3)cc(=O)oc2c1C,i,i,i,-7.7*,i,76*,28*,.,.,.,
COc1ccc(C(=O)OCN2C(=O)c3ccccc3C2=O)cc1,i,i,i,i,i,.,.,.,.,.,
COc1ccc(CC(=O)Nc2cccc(-c3nnc(-c4cccc(C)c4)o3)c2)cc1OC,i,i,i,-9.9*,-12*,94*,94*,i,i,i,MrgX1 ant reconf=5.5%*
O=C(CCc1nnc2n(CCc3ccccc3)c(=O)c3ccccc3n12)NCCCN1CCCCC1,i,i,i,i,i,.,.,.,.,.,
Cn1cc(/C=C2\SC(=S)N(NC(=O)c3ccccc3Cl)C2=O)c2ccccc21,i,.,i,.,i,.,.,.,.,.,
CNC[C@H](O)c1cccc(O)c1,i,i,i,i,i,.,.,.,.,.,
COc1ccc(S(=O)(=O)NC(N)=NCCc2ccc(OC)c(OC)c2)cc1,i,i,i,i,-7.4*,.,.,i,i,i,MrgX1 ant reconf=i
COc1cccc(NC(=O)Nc2nc(-c3ccc(OC)c(OC)c3)cs2)c1,i,i,i,-8.1*,-7*,92*,85*,i,i,i,MrgX1 ant reconf=22%*
CN1C(C(=O)NCc2cccc(C(F)(F)F)c2)CC2Cn3c(nc4cc5ccccc5cc43)C21 (configuration not stated),i,i,i,i,i,.,.,.,.,.,
CSc1ccc(CN2CCN(C3CCCC3)C(CCO)C2)cc1 (configuration not stated),i,i,i,-8.9*,i,88*,60*,.,.,.,
O=C(CSc1nc2ccccc2c2c1CCCC2)N1CCOCC1,19*,i,i,-9.3*,i,92*,92*,i,i,i,MrgX1 PAM conf=i
COc1ccc(N2C(=O)CCC(C(C)=O)=C2C)cc1,i,i,i,i,i,.,.,.,.,.,
O=C(NC(=S)N(CCc1ccccc1)CCc1ccccc1)c1ccco1,i,i,i,i,i,.,.,.,.,.,
OCCCNc1ncnc2oc(-c3ccccc3)c(-c3ccccc3)c12,i,i,i,-8.4*,-5*,0,0,i,i,i,MrgX1 ant reconf=i
C#CCSc1nnc(-c2ccc(C)cc2)o1,i,i,i,i,i,.,.,.,.,.,
O=C(NCCc1ccccn1)c1cc2ccccc2o1,i,i,i,i,i,.,.,.,.,.,
SMILES,MrgX1 PAM,RGS4 block,MrgX1 ag,RGS4 act,MrgX1 antag,RGS4 act valid,RGS4 act ctr,HEK293 Ca flux,HEK293 Ca counter,HEK293 Ca cntr2,others
Cc1ccc(CN2CCC(c3cc(-c4cccs4)n[nH]3)CC2)cc1,i,i,i,-17*,i,91*,68*,.,.,.,
CC1(C)CC(=O)C2=C(C1)Nc1ccccc1NC2,i,i,34*,-7.9*,i,0,0,i,i,i,MrgX1 ag confirm=i
O=C(Nc1ccc(N2CCOCC2)c(F)c1)c1ccncc1,i,i,i,i,i,.,.,.,.,.,
CC(CCc1ccco1)NC(=O)CSc1cc(=O)n(C)c2ccccc12 (configuration not stated),i,i,i,i,i,.,.,.,.,.,
Cc1ccc(S(=O)(=O)n2ccc3c(OCCOCCNCc4ccc(F)cc4)cccc32)cc1,i,i,i,i,i,.,.,.,.,.,
CC(C)CSC1=NSC2=NC(=O)/C(=C\c3cccs3)C(=N)N12,i,i,i,i,i,.,.,.,.,.,
CCCOc1ccc(C(=O)NC(=S)NNC(=O)c2c(-c3ccccc3)noc2C)cc1,i,i,105*,-11*,i,92*,82*,i,i,115*,MrgX1 ag confirm=690%*
c1ccc(C(c2ccccc2)c2noc(CN3CCN(CC4CC4)CC3)n2)cc1,i,i,i,-8*,i,93*,78*,.,.,.,
